Activity calls are given as the source filed them. No cut-off for these calls is given here.
Experiments:
[1] = Cytotoxicity against human MT4 cells by MTT assay; format: cell-based
[2] = Cytotoxicity against human CEM-SS cells by MTT assay; format: cell-based
[3] = system: Human immunodeficiency virus 1; assay: Antiviral activity against HIV1 RF in human CEM-SS cells by XTT assay; format: functional, organism-based; settings: for EC50: Human immunodeficiency virus 1, RF
[4] = system: Human immunodeficiency virus 2; assay: Antiviral activity against HIV2 ROD in human MT4 cells by MTT assay; settings: for EC50: Human immunodeficiency virus 2, ROD
[5] = target: Human immunodeficiency virus type 1 reverse transcriptase (Human immunodeficiency virus 1, UniProt Q72547); assay: Inhibition of HIV1 reverse transcriptase
[6] = system: Human immunodeficiency virus 1; assay: Antiviral activity against HIV1 3B in human MT4 cells by MTT assay; settings: for EC50: Human immunodeficiency virus 1, 3B
[7] = system: Human immunodeficiency virus 1; assay: Antiviral activity against HIV1 with RT K103N mutation; format: functional, organism-based
Summary of the method: (§1)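 Cytoprotection assay in CEM-SS cells infected with HIV-1 strains engineered to carry the NNRTI-resistance RT mutation (K103N or Y181C). Activity is expressed as the EC50 for protection of the cells from virus-induced cytopathic effect.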

[8] = Metabolic stability in rat plasma; format: ADME, cell-free
Summary of the method: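 Compounds were incubated in reconstituted rat plasma (two lots, checked with a control compound), with 1,1-diphenylethylene as internal standard. Aliquot supernatants were analysed by HPLC with UV detection. Half-lives came from regression fits of concentration versus time and were averaged over at least two replicates.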

[9] = system: Human immunodeficiency virus 1; assay: Antiviral activity against HIV1 with RT Y181C mutation; format: functional, organism-based; summary of the method: as §1

Row | Structure (SMILES) | CC50 [1] [µM] | CC50 [2] [µM] | Activity [3] | Activity [4] | IC50 [5] [µM] | Activity [6] | EC50 [7] [µM] | half-life [8] [h] | EC50 [3] [µM] | EC50 [9] [µM] | EC50 [6] [µM] | EC50 [4] [µM]
1 | COc1c(C)cc(/C(=C/CCc2nnc(C)o2)c2cccc(C#N)c2)cc1C(=O)SC | 3.8 | 1.3 | inactive | inactive | 55 | inactive | – | – | – | – | – | –
2 | COc1c(C)cc(/C(=C\CCCc2nnc(C)o2)c2cc(C)c3onc(OC)c3c2)cc1C(=O)SC | 7 | 5.7 | – | inactive | 0.47 | – | 0.4 | 14.4 | 0.05 | > 100 | 0.14 | –
3 | COC(=O)CCC/C=C(\c1cc(C)c(OC)c(C(=O)OC)c1)c1cc(C)c2onc(OC)c2c1 | – | – | – | – | 0.91 | – | – | – | – | – | – | –
4 | COC(=O)c1cc(C(=CCCc2nnn(C)n2)c2cc(C)c(OC)c(C(=O)SC)c2)cc(C)c1OC | 1.4 | 1.6 | inactive | inactive | 95 | inactive | – | – | – | – | – | –
5 | COC(=O)c1cc(C(=CCCc2nnc(C)o2)c2cc(C)c(OC)c(C(=O)SC)c2)cc(C)c1OC | 3.9 | 13 | inactive | inactive | 32 | inactive | – | 1.3 | – | – | – | –
6 | COc1c(C)cc(/C(=C\CCc2nnc(C)o2)c2cc(C)c3onc(OC)c3c2)cc1C(=O)SC | 4.4 | 2.1 | – | inactive | 0.9 | – | > 50 | 18.2 | 0.52 | > 100 | 0.81 | –
7 | COC(=O)CCC/C=C(\c1cc(C)c(OC)c(C(=O)OC)c1)c1cc(C)c2oc(=O)n(C)c2c1 | – | – | – | inactive | – | – | – | – | – | – | – | –
8 | COc1c(C)cc(/C(=C/CCCc2nnc(C)o2)c2cccc(C#N)c2)cc1C(=O)SC | 8.2 | 7.2 | inactive | inactive | 7.7 | inactive | – | – | – | – | – | –
9 | COc1c(C)cc(/C(=C\CCCc2nnc(C)o2)c2cc(C)c3on(C)c(=O)c3c2)cc1C(=O)SC | 9.9 | 6 | – | inactive | > 100 | – | – | – | 0.97 | – | 0.76 | –
10 | COc1c(C)cc(/C(=C/CCc2nnc(C)o2)c2cc(C)c3onc(OC)c3c2)cc1C(=O)SC | 1.6 | 1.2 | inactive | inactive | 33 | inactive | – | – | – | – | – | –
11 | COC(=O)c1cc(/C(=C\CCc2nnn(C)n2)c2cccc(C#N)c2)cc(C)c1OC | 34 | 7.4 | – | inactive | 7.7 | – | – | 0.7 | 2.4 | – | 1.5 | –
12 | COC(=O)c1cc(/C(=C\CCc2nnc(C)o2)c2cc(C)c3onc(OC)c3c2)cc(C)c1OC | 6.4 | 2.8 | – | inactive | 0.39 | – | 0.8 | 5.52 | 0.36 | > 100 | 0.42 | –
13 | COC(=O)c1cc(/C(=C\CCc2nnc(C)o2)c2cc(C)c3on(C)c(=O)c3c2)cc(C)c1OC | 41 | 7.7 | – | inactive | 7.4 | – | > 50 | 3.66 | 3 | > 100 | 2.7 | –
14 | COc1c(C)cc(C(=CCCc2nnc(C)o2)c2cc(C)c(OC)c(C(=O)SC)c2)cc1C(=O)SC | 5.9 | 8.1 | inactive | inactive | > 100 | inactive | – | – | – | – | – | –
15 | COc1c(C)cc(/C(=C/CCCc2nnc(C)o2)c2ccc(C#N)cc2)cc1C(=O)SC | 7.6 | 4.8 | inactive | inactive | 0.45 | inactive | > 50 | 0.692 | – | > 100 | – | –
16 | COc1c(C)cc(/C(=C\CCc2nnc(C)o2)c2cccc(C#N)c2)cc1C(=O)SC | 8.4 | 2.7 | inactive | inactive | 9.3 | – | – | 3.68 | – | – | 1.4 | –
17 | COc1c(C)cc(/C(=C/CCc2nnc(C)o2)c2ccc3oc(=O)n(C)c3c2)cc1C(=O)SC | 12 | 5.9 | – | – | 2.6 | – | 1 | 12.3 | 0.6 | > 100 | 0.69 | 4.7
18 | COc1c(C)cc(/C(=C\CCCc2nnc(C)o2)c2cccc(C#N)c2)cc1C(=O)SC | 36 | 12 | – | inactive | 0.52 | – | 1.2 | 3.68 | 0.5 | > 100 | 0.83 | –

Row | Structure (SMILES) | CC50 [1] [µM] | CC50 [2] [µM] | Activity [3] | Activity [4] | IC50 [5] [µM] | Activity [6] | EC50 [7] [µM] | half-life [8] [h] | EC50 [3] [µM] | EC50 [9] [µM] | EC50 [6] [µM] | EC50 [4] [µM]
19 | COC(=O)c1cc(/C(=C\CCc2nnc(C)o2)c2ccc(C#N)cc2)cc(C)c1OC | 16 | 28 | – | inactive | 24 | – | – | 0.75 | 3 | – | 2 | –
20 | O=C1Nc2ccc(Cl)cc2C(C#CC2CC2)(C(F)(F)F)O1 (single isomer, unassigned) [EFAVIRENZ] | 6 | – | – | inactive | – | – | – | – | – | – | – | –
21 | COC(=O)CCCC=C(c1cc(Br)c(OC)c(C(=O)OC)c1)c1cc(Br)c(OC)c(C(=O)OC)c1 | 91 | 13 | – | inactive | – | – | – | 0.103 | – | – | – | –
22 | COc1c(C)cc(/C(=C\CCc2nnc(C)o2)c2cc(C)c3on(C)c(=O)c3c2)cc1C(=O)SC | 19 | 18 | – | inactive | 9.2 | – | > 50 | – | 6.4 | > 100 | 3.7 | –
23 | COc1c(C)cc(/C(=C/CCCc2nnc(C)o2)c2cc(C)c3on(C)c(=O)c3c2)cc1C(=O)SC | 25 | 12 | inactive | inactive | > 100 | inactive | – | – | – | – | – | –
24 | COc1c(C)cc(/C(=C\CCc2nnc(C)o2)c2ccc3oncc3c2)cc1C(=O)SC | – | 38 | – | – | 7.7 | – | > 50 | – | 2.6 | > 100 | – | –
25 | COC(=O)c1cc(C(=CCCc2nnn(C)n2)c2cc(C)c(OC)c(C(=O)OC)c2)cc(C)c1OC | 5 | 9.6 | inactive | inactive | 53 | inactive | – | 0.4 | – | – | – | –
26 | COc1c(C)cc(/C(=C/CCc2nnc(C)o2)c2cc(C)c3oc(=O)n(C)c3c2)cc1C(=O)SC | 14 | 6.6 | inactive | – | 90 | inactive | – | – | – | – | – | 5.9
27 | COc1c(C)cc(/C(=C/CCCc2nnc(C)o2)c2cc(C)c3onc(OC)c3c2)cc1C(=O)SC | 1.1 | 0.78 | inactive | inactive | 5.2 | inactive | > 50 | – | – | > 100 | – | –
28 | COc1c(C)cc(/C(=C/CCCc2nnc(C)o2)c2cc(C)c3oc(=O)n(C)c3c2)cc1C(=O)SC | 7.7 | 5.5 | inactive | inactive | 36 | inactive | – | – | – | – | – | –
29 | COC(=O)c1cc(/C(=C/CCc2nnc(C)o2)c2cc(C)c3oc(=O)n(C)c3c2)cc(C)c1OC | 13 | 3.2 | – | inactive | 1 | – | > 50 | – | 0.43 | > 100 | 0.44 | –
30 | Cc1ccnc2c1NC(=O)c1cccnc1N2C1CC1 [NEVIRAPINE] | 15 | – | – | inactive | – | – | – | – | 0.015 | – | – | –
31 | COc1c(C)cc(/C(=C/CCc2nnc(C)o2)c2cc(C)c3on(C)c(=O)c3c2)cc1C(=O)SC | 37 | 17 | inactive | inactive | > 100 | inactive | – | – | – | – | – | –
32 | COc1c(C)cc(C(=CCCc2nnn(C)n2)c2cc(C)c(OC)c(C(=O)SC)c2)cc1C(=O)SC | 7 | 33 | – | inactive | 67 | inactive | – | – | – | – | – | –
33 | COc1c(C)cc(/C(=C/CCc2nnc(C)o2)c2ccc(C#N)cc2)cc1C(=O)SC | 3.2 | 1.2 | inactive | inactive | 48 | inactive | – | – | – | – | – | –
34 | COC(=O)CCCC=C(c1cc(Cl)c(OC)c(C(=O)OC)c1)c1cc(Cl)c(OC)c(C(=O)OC)c1 | 160 | 32 | – | – | – | – | – | 0.0967 | 0.01 | – | – | 25
35 | COc1c(C)cc(/C(=C\CCc2nnc(C)o2)c2ccc(C#N)cc2)cc1C(=O)SC | 45 | 5.5 | – | inactive | 6.3 | – | > 50 | – | 2.1 | > 100 | 3.2 | –
36 | COC(=O)c1cc(C(=CCCc2nnc(C)o2)c2cc(C)c(OC)c(C(=O)OC)c2)cc(C)c1OC | 37 | 40 | – | inactive | 71 | – | – | 0.055 | – | – | – | –

Source: ChEMBL document CHEMBL1148795 (J Med Chem, 2007)
